# Experimental data reported in ChEMBL document CHEMBL1145341, “Synthesis and biological evaluation of bisindenoisoquinolines as topoisomerase I inhibitors” (2006).
# Activity calls are given as the source filed them. The rule behind the calls is not given here.
# Legend:
# SF-539 = assay: Antiproliferative activity against human SF539 cell line; assay type: functional
# HCT-116 = assay: Antiproliferative activity against human HCT116 cell line; assay type: functional
# DU-145 = assay: Antiproliferative activity against human DU145 cell line; assay type: functional
# SN12C = assay: Antiproliferative activity against human SN12C cell line; assay type: functional
# HOP-62 = assay: Antiproliferative activity against human HOP62 cell line; assay type: functional
# OVCAR-3 = assay: Antiproliferative activity against human OVCAR-3 cell line; assay type: functional
# UACC-62 = assay: Antiproliferative activity against human UACC62 cell line; assay type: functional
# MDA-MB-435 = assay: Antiproliferative activity against human MDA-MB-435 cell line; assay type: functional
# [1] = molecular target: T1, DNA topoisomerase 1 (Homo sapiens) (UniProt P11387); assay: Inhibition of human recombinant Top1-mediated DNA cleavage upto 10 uM
# T1 sequence (whole entry): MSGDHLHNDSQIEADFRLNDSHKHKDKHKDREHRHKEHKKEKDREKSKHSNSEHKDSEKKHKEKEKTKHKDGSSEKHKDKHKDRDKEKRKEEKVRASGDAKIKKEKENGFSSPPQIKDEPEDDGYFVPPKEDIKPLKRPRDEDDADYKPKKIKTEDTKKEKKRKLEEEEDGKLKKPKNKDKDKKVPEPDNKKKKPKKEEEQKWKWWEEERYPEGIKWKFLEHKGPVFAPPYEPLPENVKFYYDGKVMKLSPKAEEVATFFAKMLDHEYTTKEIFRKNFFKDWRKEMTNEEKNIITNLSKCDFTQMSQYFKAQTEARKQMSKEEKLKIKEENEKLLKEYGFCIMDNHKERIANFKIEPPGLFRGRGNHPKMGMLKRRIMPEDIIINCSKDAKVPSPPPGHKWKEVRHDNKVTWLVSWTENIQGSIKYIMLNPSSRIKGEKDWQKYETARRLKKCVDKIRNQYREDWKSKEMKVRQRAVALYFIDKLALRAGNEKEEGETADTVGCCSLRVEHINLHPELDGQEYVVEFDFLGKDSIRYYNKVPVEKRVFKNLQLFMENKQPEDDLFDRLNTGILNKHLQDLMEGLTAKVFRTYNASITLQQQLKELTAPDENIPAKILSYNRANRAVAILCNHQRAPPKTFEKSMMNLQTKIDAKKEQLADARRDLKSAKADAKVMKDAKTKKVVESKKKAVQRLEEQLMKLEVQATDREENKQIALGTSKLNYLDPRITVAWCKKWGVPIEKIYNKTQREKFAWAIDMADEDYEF
# How it was run: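 Baculovirus-purified human recombinant Top1. Substrate: 161 bp PvuII/HindIII fragment of pBluescript SK(-), 3′-end labeled with [α-32P]-dGTP by Klenow fill-in, about 50 000 dpm per reaction. Compounds up to 10 µM, 22 °C for 30 min; stopped with 0.5% SDS (final). Denaturing 16% polyacrylamide/7 M urea gels, phosphorimaging. Cleavage scored semiquantitatively (+ to ++++) against a reference indenoisoquinoline and 1 µM camptothecin.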
# [2] = tested on: Panel (12 tumour cell lines); assay: Net cell kill in ip dosed mouse implanted with 12 human tumor cell lines; assay type: functional, organism-based
GI50 (HCT-116) [nM],GI50 (DU-145) [nM],GI50 (OVCAR-3) [nM],GI50 (MDA-MB-435) [nM],Activity [1],Compound,GI50 (SF-539) [nM],GI50 (SN12C) [nM],GI50 (HOP-62) [nM],GI50 (UACC-62) [nM],Activity [2]
1050,1910,8910,2240,–,O=C1c2ccccc2-c2c1c1ccccc1c(=O)n2CCCNCCn1c2c(c3ccccc3c1=O)C(=O)c1ccccc1-2,14500,11000,977,5010,–
< 10,< 10,1020,933,Active,O=C1c2ccccc2-c2c1c1ccccc1c(=O)n2CCCNCCNCCCn1c2c(c3ccccc3c1=O)C(=O)c1ccccc1-2,–,< 10,< 10,52,–
56,288,372,562,–,O=C1c2ccccc2-c2c1c1ccccc1c(=O)n2CCCCNCCCn1c2c(c3ccccc3c1=O)C(=O)c1ccccc1-2,–,132,28,513,–
> 25100,> 25100,> 25100,> 25100,–,O=C1c2ccccc2-c2c1c1ccccc1c(=O)n2CCNCCn1c2c(c3ccccc3c1=O)C(=O)c1ccccc1-2,> 25100,> 25100,> 25100,> 25100,–
< 10,–,74,107,Active,O=C1c2ccccc2-c2c1c1ccccc1c(=O)n2CCCNCCCNCCCn1c2c(c3ccccc3c1=O)C(=O)c1ccccc1-2,11,< 10,< 10,42,inactive
–,–,1200,1550,–,CN(CCCn1c2c(c3ccccc3c1=O)C(=O)c1ccccc1-2)CCCn1c2c(c3ccccc3c1=O)C(=O)c1ccccc1-2,1120,589,–,2000,–
550,1000,2950,8910,–,O=C1c2ccccc2-c2c1c1ccccc1c(=O)n2CCCNCCCn1c2c(c3ccccc3c1=O)C(=O)c1ccccc1-2,3630,1550,794,6610,–

# Continued, compound first:
Compound,GI50 (HCT-116) [nM],GI50 (DU-145) [nM],GI50 (OVCAR-3) [nM],GI50 (MDA-MB-435) [nM],Activity [1],GI50 (SF-539) [nM],GI50 (SN12C) [nM],GI50 (HOP-62) [nM],GI50 (UACC-62) [nM],Activity [2]
NCCCn1c2c(c3ccccc3c1=O)C(=O)c1ccccc1-2,180,220,1380,780,–,250,160,200,260,–
O=C1c2ccccc2-c2c1c1ccccc1c(=O)n2CCNCCNCCNCCn1c2c(c3ccccc3c1=O)C(=O)c1ccccc1-2,112,331,1150,1000,Active,275,17,48,269,inactive
O=C1c2ccccc2-c2c1c1ccccc1c(=O)n2CCCNCCCCNCCCn1c2c(c3ccccc3c1=O)C(=O)c1ccccc1-2,< 5,234,135,676,Active,251,< 5,525,562,inactive
O=C1c2ccccc2-c2c1c1ccccc1c(=O)n2CCNCCNCCNCCNCCn1c2c(c3ccccc3c1=O)C(=O)c1ccccc1-2,200,85,32,126,–,12,–,977,–,–
O=C1c2ccccc2-c2c1c1ccccc1c(=O)n2CCCN1CCN(CCCn2c3c(c4ccccc4c2=O)C(=O)c2ccccc2-3)CC1,35500,24000,> 100000,> 100000,–,> 100000,15500,12900,> 100000,–
COc1cc2c3c(n(CCCNCCCNCCCn4c5c(c6cc(OC)c(OC)cc6c4=O)C(=O)c4ccccc4-5)c(=O)c2cc1OC)-c1ccccc1C3=O,331,19500,9550,3980,–,4170,240,1510,4270,–
CC[C@@]1(O)C(=O)OCc2c1cc1n(c2=O)Cc2cc3ccccc3nc2-1 [CAMPTOTHECIN],30,10,–,40,–,10,20,10,10,–
O=C1c2ccccc2-c2c1c1ccccc1c(=O)n2CCNCCCNCCn1c2c(c3ccccc3c1=O)C(=O)c1ccccc1-2,< 5,79,93,24,Active,155,< 5,339,182,inactive
CC(C)(C)OC(=O)N(CCCn1c2c(c3ccccc3c1=O)C(=O)c1ccccc1-2)CCN(CCCn1c2c(c3ccccc3c1=O)C(=O)c1ccccc1-2)C(=O)OC(C)(C)C,14100,> 50100,13200,> 50100,–,> 50100,39800,20000,45700,–
CC(=O)O[C@H]1C(=O)[C@@]2(C)[C@H]([C@H](OC(=O)c3ccccc3)[C@]3(O)C[C@H](OC(=O)[C@H](O)[C@@H](NC(=O)c4ccccc4)c4ccccc4)C(C)=C1C3(C)C)[C@]1(OC(C)=O)CO[C@@H]1C[C@@H]2O,–,–,–,–,–,–,–,–,–,Active
CC(C)(C)OC(=O)N(CCCN(CCn1c2c(c3ccccc3c1=O)C(=O)c1ccccc1-2)C(=O)OC(C)(C)C)CCn1c2c(c3ccccc3c1=O)C(=O)c1ccccc1-2,22900,> 50100,21400,> 50100,–,> 50100,> 50100,22400,> 50100,–
COc1cc2c3c(n(CCNCCCNCCn4c5c(c6cc(OC)c(OC)cc6c4=O)C(=O)c4ccccc4-5)c(=O)c2cc1OC)-c1ccccc1C3=O,45,209,269,813,–,170,28,68,1230,–
CC(C)(C)OC(=O)N(CCCCN(CCCn1c2c(c3ccccc3c1=O)C(=O)c1ccccc1-2)C(=O)OC(C)(C)C)CCCn1c2c(c3ccccc3c1=O)C(=O)c1ccccc1-2,1910,47900,69200,69200,–,8130,36300,11000,93300,–
COc1cc2c3c(n(CCCNCCCNCCCN)c(=O)c2cc1OC)-c1cc2c(cc1C3=O)OCO2,43000,> 100000,880,68000,–,> 100000,33000,–,44000,–
O=C1c2ccccc2-c2c1c1ccccc1c(=O)n2CCNCCNCCn1c2c(c3ccccc3c1=O)C(=O)c1ccccc1-2,29,182,1660,1660,–,–,178,32,331,–
